# Data from ChEMBL document CHEMBL1142488, “Synthesis of N-substituted 5-[2-(N-alkylamino)ethyl]dibenzo[c,h][1,6]naphthyridines as novel topoisomerase I-targeting antitumor agents” (Bioorg Med Chem, 2008).
# Experiments:
# MDA-MB-435 (human) [1] = assay: Antitumor activity against human MDA-MB-435 cells xenografted in NCR/NU NU mouse assessed as tumor volume measured on day 42 initially dosed at 2 mg/kg, ip qd x 5/week for 2 weeks and was gradually increased to 6 mg/kg x 5/week schedule
# [2] = Cytotoxicity against multidrug resistant human KBH5.0 cells overexpressing BCRP after MTT assay; format: functional, cell-based; conditions: KBH5.0 cell
# Outline: (§1)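 IC50 after continuous 4-day exposure to varying drug concentrations, with MTT read at the end of day 4. A drug-free control was included. At least two runs, each in six replicate wells.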
# MDA-MB-435 (human) [3] = assay: Antitumor activity against human MDA-MB-435 cells xenografted in NCR/NU NU mouse assessed as tumor volume measured on day 49 initially dosed at 2 mg/kg, ip qd x 5/week for 2 weeks and was gradually increased to 6 mg/kg x 5/week schedule
# MDA-MB-435 (human) [4] = assay: Antitumor activity against human MDA-MB-435 cells xenografted in NCR/NU NU mouse assessed as tumor volume measured on day 21 initially dosed at 2 mg/kg, ip qd x 5/week for 2 weeks and was gradually increased to 6 mg/kg x 5/week schedule
# MDA-MB-435 (human) [5] = assay: Antitumor activity against human MDA-MB-435 cells xenografted in NCR/NU NU mouse assessed as tumor volume measured on day 35 initially dosed at 2 mg/kg, ip qd x 5/week for 2 weeks and was gradually increased to 6 mg/kg x 5/week schedule
# MDA-MB-435 (human) [6] = assay: Antitumor activity against human MDA-MB-435 cells xenografted in NCR/NU NU mouse assessed as tumor volume measured on day 7 initially dosed at 2 mg/kg, ip qd x 5/week for 2 weeks and was gradually increased to 6 mg/kg x 5/week schedule
# [7] = molecular target: T1, DNA topoisomerase 1 (Homo sapiens) (UniProt P11387); assay: Inhibition of human topoisomerase 1 mediated DNA cleavage assessed as effective drug concentration causing 10% YepG plasmid cleavage relative to camptothecin
# T1 sequence (whole entry): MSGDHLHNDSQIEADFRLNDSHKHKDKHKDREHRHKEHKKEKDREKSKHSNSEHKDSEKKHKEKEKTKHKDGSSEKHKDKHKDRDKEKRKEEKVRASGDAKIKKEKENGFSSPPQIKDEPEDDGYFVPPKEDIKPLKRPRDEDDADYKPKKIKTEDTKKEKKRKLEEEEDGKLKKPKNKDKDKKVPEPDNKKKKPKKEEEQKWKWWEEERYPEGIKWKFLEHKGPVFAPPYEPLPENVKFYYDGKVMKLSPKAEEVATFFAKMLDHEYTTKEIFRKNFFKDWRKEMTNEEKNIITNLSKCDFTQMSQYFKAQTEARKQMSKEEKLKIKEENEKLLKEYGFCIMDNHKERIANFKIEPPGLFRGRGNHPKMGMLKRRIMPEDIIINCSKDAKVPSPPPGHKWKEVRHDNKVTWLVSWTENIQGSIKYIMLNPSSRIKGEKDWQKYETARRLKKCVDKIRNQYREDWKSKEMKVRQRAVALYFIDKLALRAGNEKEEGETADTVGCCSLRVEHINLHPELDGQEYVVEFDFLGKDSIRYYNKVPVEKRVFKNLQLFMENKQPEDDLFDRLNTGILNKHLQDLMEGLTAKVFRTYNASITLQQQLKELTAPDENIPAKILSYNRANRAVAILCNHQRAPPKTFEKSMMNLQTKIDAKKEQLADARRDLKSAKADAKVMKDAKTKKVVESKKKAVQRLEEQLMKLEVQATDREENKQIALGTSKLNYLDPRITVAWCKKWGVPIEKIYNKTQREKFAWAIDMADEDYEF
# Outline: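 Stopped with SDS and proteinase K, 1 h at 37 °C. Alkali-denatured with NaOH/EDTA/sucrose/bromophenol blue, then run on neutral agarose gel.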
# [8] = Cytotoxicity against multidrug resistant human KBV-1 cells overexpressing MDR1 after MTT assay; format: functional, cell-based; conditions: KB-V1
# Outline: as §1
# [9] = Cytotoxicity against human RPMI8402 cells after MTT assay; format: functional, cell-based; conditions: RPMI 8402
# Outline: (§2)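 Suspension cultures at 37 °C, 5% CO2, in RPMI with 10% heat-inactivated FBS, 2 mM L-glutamine, penicillin and streptomycin. Continuous 4-day exposure to a range of drug concentrations, then MTT read-out to give IC50. Drug-free control included. At least two runs, six replicate wells each.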
# MDA-MB-435 (human) [10] = assay: Antitumor activity against human MDA-MB-435 cells xenografted in NCR/NU NU mouse assessed as tumor volume measured on day 14 initially dosed at 2 mg/kg, ip qd x 5/week for 2 weeks and was gradually increased to 6 mg/kg x 5/week schedule
# [11] = Cytotoxicity against human KB3-1 cells after MTT assay; format: functional, cell-based; conditions: KB 3-1
# Outline: as §1
# [12] = Cytotoxicity against camptothecin-resistant and TOP1 deficient mouse P388/CPT45 cells after MTT assay; format: functional, cell-based; conditions: P388CPT45
# Outline: as §2
# MDA-MB-435 (human) [13] = assay: Antitumor activity against human MDA-MB-435 cells xenografted in NCR/NU NU mouse assessed as tumor volume measured on day 28 initially dosed at 2 mg/kg, ip qd x 5/week for 2 weeks and was gradually increased to 6 mg/kg x 5/week schedule
# P388 = assay: Cytotoxicity against mouse P388 cells after MTT assay; format: functional, cell-based
# Outline: as §2
# [14] = Cytotoxicity against camptothecin-resistant human CPT-K5 cells after MTT assay; format: functional, cell-based
# Outline: as §2
# MDA-MB-435 (human) [15] = assay: Antitumor activity against human MDA-MB-435 cells xenografted in NCR/NU NU mouse assessed as tumor volume measured on day 42 initially dosed at 5 mg/kg, ip qd x 5/week for 2 weeks and was gradually increased to 6 mg/kg x 5/week for 2 weeks and adjusted to 6 mg/kg qd x 3/week for 1 week schedule
# MDA-MB-435 (human) [16] = assay: Antitumor activity against human MDA-MB-435 cells xenografted in NCR/NU NU mouse assessed as tumor volume measured on day 49 initially dosed at 5 mg/kg, ip qd x 5/week for 2 weeks and was gradually increased to 6 mg/kg x 5/week for 2 weeks and adjusted to 6 mg/kg qd x 3/week for 1 week schedule
# MDA-MB-435 (human) [17] = assay: Antitumor activity against human MDA-MB-435 cells xenografted in NCR/NU NU mouse assessed as tumor volume measured on day 7 initially dosed at 5 mg/kg, ip qd x 5/week for 2 weeks and was gradually increased to 6 mg/kg x 5/week for 2 weeks and adjusted to 6 mg/kg qd x 3/week for 1 week schedule
# MDA-MB-435 (human) [18] = assay: Antitumor activity against human MDA-MB-435 cells xenografted in NCR/NU NU mouse assessed as tumor volume measured on day 35 initially dosed at 5 mg/kg, ip qd x 5/week for 2 weeks and was gradually increased to 6 mg/kg x 5/week for 2 weeks and adjusted to 6 mg/kg qd x 3/week for 1 week schedule
# MDA-MB-435 (human) [19] = assay: Antitumor activity against human MDA-MB-435 cells xenografted in NCR/NU NU mouse assessed as tumor volume measured on day 21 initially dosed at 5 mg/kg, ip qd x 5/week for 2 weeks and was gradually increased to 6 mg/kg x 5/week for 2 weeks and adjusted to 6 mg/kg qd x 3/week for 1 week schedule
# MDA-MB-435 (human) [20] = assay: Antitumor activity against human MDA-MB-435 cells xenografted in NCR/NU NU mouse assessed as tumor volume measured on day 14 initially dosed at 5 mg/kg, ip qd x 5/week for 2 weeks and was gradually increased to 6 mg/kg x 5/week for 2 weeks and adjusted to 6 mg/kg qd x 3/week for 1 week schedule
# MDA-MB-435 (human) [21] = assay: Antitumor activity against human MDA-MB-435 cells xenografted in NCR/NU NU mouse assessed as tumor volume measured on day 28 initially dosed at 5 mg/kg, ip qd x 5/week for 2 weeks and was gradually increased to 6 mg/kg x 5/week for 2 weeks and adjusted to 6 mg/kg qd x 3/week for 1 week schedule
# [22] = in the assay text read “relative to topotecan” for “relative to camptothecin”
"Activity [7, 22]",SMILES,Activity (MDA-MB-435 (human) [1]),IC50 [2],Activity (MDA-MB-435 (human) [3]),Activity (MDA-MB-435 (human) [4]),Activity (MDA-MB-435 (human) [5]),Activity (MDA-MB-435 (human) [6]),IC50 [8],IC50 [9],Activity (MDA-MB-435 (human) [10]),IC50 [11],IC50 [12],Activity (MDA-MB-435 (human) [13]),IC50 (P388),IC50 [14],other results
< 0.2,CCN(CC#N)CCn1c(=O)c2cc(OC)c(OC)cc2c2cnc3cc4c(cc3c21)OCO4,361 mm3,7 nM,435 mm3,178 mm3,293 mm3,100 mm3,34 nM,1 nM,156 mm3,4 nM,130 nM,202 mm3,1 nM,670 nM,
< 0.2,COc1cc2c(=O)n(CCN(C)CC#N)c3c4cc5c(cc4ncc3c2cc1OC)OCO5,669 mm3,27 nM,919 mm3,370 mm3,528 mm3,149 mm3,43 nM,4 nM,222 mm3,5 nM,220 nM,392 mm3,3 nM,980 nM,
> 10,CCN(CCn1c(=O)c2cc(OC)c(OC)cc2c2cnc3cc4c(cc3c21)OCO4)CC(F)(F)F,543 mm3,750 nM,718 mm3,268 mm3,435 mm3,127 mm3,2900 nM,700 nM,176 mm3,650 nM,> 10000 nM,310 mm3,610 nM,> 10000 nM,
> 10,C#CCN(CC)CCn1c(=O)c2cc(OC)c(OC)cc2c2cnc3cc4c(cc3c21)OCO4,349 mm3,110 nM,488 mm3,170 mm3,331 mm3,115 mm3,100 nM,17 nM,106 mm3,70 nM,2300 nM,204 mm3,35 nM,> 10000 nM,
> 10,COc1cc2c(=O)n(CCN(C)CC(F)(F)F)c3c4cc5c(cc4ncc3c2cc1OC)OCO5,,630 nM,,,,,1000 nM,250 nM,,410 nM,> 10000 nM,,250 nM,> 10000 nM,

# Second part, the compound before the results:
SMILES,"Activity [7, 22]",Activity (MDA-MB-435 (human) [1]),IC50 [2],Activity (MDA-MB-435 (human) [3]),Activity (MDA-MB-435 (human) [4]),Activity (MDA-MB-435 (human) [5]),Activity (MDA-MB-435 (human) [6]),IC50 [8],IC50 [9],Activity (MDA-MB-435 (human) [10]),IC50 [11],IC50 [12],Activity (MDA-MB-435 (human) [13]),IC50 (P388),IC50 [14],other results
CC[C@@]1(O)C(=O)OCc2c1cc1n(c2=O)Cc2cc3ccccc3nc2-1 [CAMPTOTHECIN],,,,,,,,,6 nM,,,> 10000 nM,,,> 10000 nM,
COc1cc2c(=O)n(CCN(CC#N)C(C)C)c3c4cc5c(cc4ncc3c2cc1OC)OCO5,< 0.2,,9 nM,,,,,43 nM,2 nM,,6 nM,60 nM,,2 nM,1300 nM,Activity (MDA-MB-435 (human) [15]): 286 mm3; Activity (MDA-MB-435 (human) [16]): 314 mm3; Activity (MDA-MB-435 (human) [17]): 142 mm3; Activity (MDA-MB-435 (human) [18]): 250 mm3; Activity (MDA-MB-435 (human) [19]): 213 mm3; Activity (MDA-MB-435 (human) [20]): 175 mm3; Activity (MDA-MB-435 (human) [21]): 220 mm3
COc1cc2c(=O)n(CCN(CC(F)(F)F)C(C)C)c3c4cc5c(cc4ncc3c2cc1OC)OCO5,> 10,,1100 nM,,,,,4400 nM,1900 nM,,1000 nM,> 10000 nM,,1100 nM,> 10000 nM,
C#CCN(CCn1c(=O)c2cc(OC)c(OC)cc2c2cnc3cc4c(cc3c21)OCO4)C(C)C,> 10,310 mm3,70 nM,357 mm3,165 mm3,234 mm3,99 mm3,430 nM,65 nM,112 mm3,100 nM,3700 nM,170 mm3,80 nM,> 10000 nM,
CCOc1cc2c(=O)n(CCN(C)C)c3c4cc5c(cc4ncc3c2cc1OCC)OCO5,,,100 nM,,,,,190 nM,150 nM,,70 nM,13 nM,,15 nM,140 nM,Activity [7]: > 10
CC[C@@]1(O)C(=O)OCc2c1cc1n(c2=O)Cc2cc3c(CN(C)C)c(O)ccc3nc2-1 [TOPOTECAN],1,,440 nM,,,,,,21 nM,,40 nM,> 10000 nM,,,> 10000 nM,
